Assays:
Assay type in all cases: functional
Details in all cases: read-out: GI
ACHN = test: Antitumor activity against human ACHN cells assessed as growth inhibition at 10 uM relative to control
Summary of the method: (§1)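 After drug addition, plates were incubated 48 h at 37 °C under 5% CO2. Adherent cells were fixed with cold TCA (10% final, 60 min, 4 °C) and suspension cells with 16% final TCA. Staining used 0.4% SRB in 1% acetic acid, solubilized in 10 mM trizma, read at A515. Percent growth was calculated from time-zero, control and treated absorbances.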

SF-539 = test: Antitumor activity against human SF-539 cells assessed as growth inhibition at 10 uM relative to control; summary of the method: as §1
SK-OV-3 = test: Antitumor activity against human SK-OV-3 cells assessed as growth inhibition at 10 uM relative to control
Summary of the method: (§2)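 Drug exposure 48 h at 37 °C, 5% CO2. Adherent cells fixed with cold TCA (10% final), suspension cells with TCA (16% final). Stained with 0.4% SRB in 1% acetic acid, dissolved in 10 mM Tris, A515. Growth relative to time-zero and untreated control.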

MDA-MB-231 = test: Antitumor activity against human MDA-MB-231 cells assessed as growth inhibition at 10 uM relative to control; summary of the method: as §1
OVCAR-3 = test: Antitumor activity against human OVCAR-3 cells assessed as growth inhibition at 10 uM relative to control; summary of the method: as §1
HT-29 = test: Antitumor activity against human HT-29 cells assessed as growth inhibition at 10 uM relative to control; summary of the method: as §1
SW-620 = test: Antitumor activity against human SW-620 cells assessed as growth inhibition at 10 uM relative to control; summary of the method: as §2
786-0 = test: Antitumor activity against human 786-0 cells assessed as growth inhibition at 10 uM relative to control; summary of the method: as §1
NCI-H460 = test: Antitumor activity against human NCI-H460 cells assessed as growth inhibition at 10 uM relative to control; summary of the method: as §1
SK-MEL-2 = test: Antitumor activity against human SK-MEL-2 cells assessed as growth inhibition at 10 uM relative to control; summary of the method: as §1
U-251 = test: Antitumor activity against human U-251 cells assessed as growth inhibition at 10 uM relative to control; summary of the method: as §2
EKVX = test: Antitumor activity against human EKVX cells assessed as growth inhibition at 10 uM relative to control; summary of the method: as §1
A498 = test: Antitumor activity against human A498 cells assessed as growth inhibition at 10 uM relative to control; summary of the method: as §1
PC-3 = test: Antitumor activity against human PC-3 cells assessed as growth inhibition at 10 uM relative to control; summary of the method: as §1
CAKI-1 = test: Antitumor activity against human CAKI-1 cells assessed as growth inhibition at 10 uM relative to control; summary of the method: as §1
MOLT-4 = test: Antitumor activity against human MOLT-4 cells assessed as growth inhibition at 10 uM relative to control; summary of the method: as §1
HCT-116 = test: Antitumor activity against human HCT-116 cells assessed as growth inhibition at 10 uM relative to control; summary of the method: as §1
NCI-H226 = test: Antitumor activity against human NCI-H226 cells assessed as growth inhibition at 10 uM relative to control; summary of the method: as §1
UO-31 = test: Antitumor activity against human UO-31 cells assessed as growth inhibition at 10 uM relative to control; summary of the method: as §2
HL-60 = test: Antitumor activity against human HL-60 cells assessed as growth inhibition at 10 uM relative to control; summary of the method: as §1
OVCAR-4 = test: Antitumor activity against human OVCAR-4 cells assessed as growth inhibition at 10 uM relative to control; summary of the method: as §1
SF-295 = test: Antitumor activity against human SF-295 cells assessed as growth inhibition at 10 uM relative to control; summary of the method: as §1
MDA-MB-468 = test: Antitumor activity against human MDA-MB-468 cells assessed as growth inhibition at 10 uM relative to control; summary of the method: as §1
HOP-62 = test: Antitumor activity against human HOP-62 cells assessed as growth inhibition at 10 uM relative to control; summary of the method: as §1
SK-MEL-28 = test: Antitumor activity against human SK-MEL-28 cells assessed as growth inhibition at 10 uM relative to control; summary of the method: as §2
M14 = test: Antitumor activity against human M14 cells assessed as growth inhibition at 10 uM relative to control; summary of the method: as §1
NCI-H322M = test: Antitumor activity against human NCI-H322M cells assessed as growth inhibition at 10 uM relative to control; summary of the method: as §1
DU-145 = test: Antitumor activity against human DU-145 cells assessed as growth inhibition at 10 uM relative to control; summary of the method: as §1
IGROV-1 = test: Antitumor activity against human IGROV-1 cells assessed as growth inhibition at 10 uM relative to control; summary of the method: as §1
BT-549 = test: Antitumor activity against human BT-549 cells assessed as growth inhibition at 10 uM relative to control; summary of the method: as §1
T47D = test: Antitumor activity against human T47D cells assessed as growth inhibition at 10 uM relative to control; summary of the method: as §2
RXF 393 = test: Antitumor activity against human RXF 393 cells assessed as growth inhibition at 10 uM relative to control; summary of the method: as §1
SNB-75 = test: Antitumor activity against human SNB-75 cells assessed as growth inhibition at 10 uM relative to control; summary of the method: as §2
COLO 205 = test: Antitumor activity against human COLO 205 cells assessed as growth inhibition at 10 uM relative to control; summary of the method: as §1
SN12C = test: Antitumor activity against human SN12C cells assessed as growth inhibition at 10 uM relative to control; summary of the method: as §2
KM12 = test: Antitumor activity against human KM12 cells assessed as growth inhibition at 10 uM relative to control; summary of the method: as §1
NCI-H522 = test: Antitumor activity against human NCI-H522 cells assessed as growth inhibition at 10 uM relative to control; summary of the method: as §1
HCT-15 = test: Antitumor activity against human HCT-15 cells assessed as growth inhibition at 10 uM relative to control; summary of the method: as §1
SF-268 = test: Antitumor activity against human SF-268 cells assessed as growth inhibition at 10 uM relative to control; summary of the method: as §1
SK-MEL-5 = test: Antitumor activity against human SK-MEL-5 cells assessed as growth inhibition at 10 uM relative to control; summary of the method: as §2
UACC-257 = test: Antitumor activity against human UACC-257 cells assessed as growth inhibition at 10 uM relative to control; summary of the method: as §2
HOP-92 = test: Antitumor activity against human HOP-92 cells assessed as growth inhibition at 10 uM relative to control; summary of the method: as §1
MDA-MB-435 = test: Antitumor activity against human MDA-MB-435 cells assessed as growth inhibition at 10 uM relative to control; summary of the method: as §1
UACC-62 = test: Antitumor activity against human UACC-62 cells assessed as growth inhibition at 10 uM relative to control; summary of the method: as §2
LOX IMVI = test: Antitumor activity against human LOX IMVI cells assessed as growth inhibition at 10 uM relative to control; summary of the method: as §1
OVCAR-8 = test: Antitumor activity against human OVCAR-8 cells assessed as growth inhibition at 10 uM relative to control; summary of the method: as §1

SMILES: N#Cc1c(-c2ccc(Cl)cc2)nc(NN)nc1N1CCOCC1
- inhibition of growth at 10 µM (ACHN): < 1%
- inhibition of growth at 10 µM (SF-539): 12.3%
- inhibition of growth at 10 µM (SK-OV-3): < 1%
- inhibition of growth at 10 µM (MDA-MB-231): 14.5%
- inhibition of growth at 10 µM (OVCAR-3): < 1%
- inhibition of growth at 10 µM (HT-29): < 1%
- inhibition of growth at 10 µM (SW-620): < 1%
- inhibition of growth at 10 µM (786-0): < 1%
- inhibition of growth at 10 µM (NCI-H460): < 1%
- inhibition of growth at 10 µM (SK-MEL-2): < 1%
- inhibition of growth at 10 µM (U-251): < 1%
- inhibition of growth at 10 µM (EKVX): 14.3%
- inhibition of growth at 10 µM (A498): 27.8%
- inhibition of growth at 10 µM (PC-3): < 1%
- inhibition of growth at 10 µM (CAKI-1): 20.8%
- inhibition of growth at 10 µM (MOLT-4): < 1%
- inhibition of growth at 10 µM (HCT-116): < 1%
- inhibition of growth at 10 µM (NCI-H226): 14.1%
- inhibition of growth at 10 µM (UO-31): 34.1%
- inhibition of growth at 10 µM (HL-60): < 1%
- inhibition of growth at 10 µM (OVCAR-4): < 1%
- inhibition of growth at 10 µM (SF-295): < 1%
- inhibition of growth at 10 µM (MDA-MB-468): < 1%
- inhibition of growth at 10 µM (HOP-62): 14.4%
- inhibition of growth at 10 µM (SK-MEL-28): < 1%
- inhibition of growth at 10 µM (M14): < 1%
- inhibition of growth at 10 µM (NCI-H322M): < 1%
- inhibition of growth at 10 µM (DU-145): < 1%
- inhibition of growth at 10 µM (IGROV-1): 15.9%
- inhibition of growth at 10 µM (BT-549): < 1%
- inhibition of growth at 10 µM (T47D): 17.4%
- inhibition of growth at 10 µM (RXF 393): < 1%
- inhibition of growth at 10 µM (SNB-75): 26.9%
- inhibition of growth at 10 µM (COLO 205): < 1%
- inhibition of growth at 10 µM (SN12C): < 1%
- inhibition of growth at 10 µM (KM12): < 1%
- inhibition of growth at 10 µM (NCI-H522): < 1%
- inhibition of growth at 10 µM (HCT-15): < 1%
- inhibition of growth at 10 µM (SF-268): < 1%
- inhibition of growth at 10 µM (SK-MEL-5): < 1%
- inhibition of growth at 10 µM (UACC-257): < 1%
- inhibition of growth at 10 µM (HOP-92): 10.6%
- inhibition of growth at 10 µM (MDA-MB-435): < 1%
- inhibition of growth at 10 µM (UACC-62): 10.7%
- inhibition of growth at 10 µM (LOX IMVI): < 1%
- inhibition of growth at 10 µM (OVCAR-8): < 1%

SMILES: N#Cc1c(-c2ccc(Cl)cc2)nc(N/N=C/c2cccc(Br)c2)nc1N1CCOCC1
- inhibition of growth at 10 µM (ACHN): 28.5%
- inhibition of growth at 10 µM (SF-539): 21.2%
- inhibition of growth at 10 µM (SK-OV-3): < 1%
- inhibition of growth at 10 µM (MDA-MB-231): < 1%
- inhibition of growth at 10 µM (OVCAR-3): < 1%
- inhibition of growth at 10 µM (HT-29): 71%
- inhibition of growth at 10 µM (SW-620): 68.5%
- inhibition of growth at 10 µM (786-0): 38.2%
- inhibition of growth at 10 µM (NCI-H460): 13.1%
- inhibition of growth at 10 µM (SK-MEL-2): < 1%
- inhibition of growth at 10 µM (U-251): 38.4%
- inhibition of growth at 10 µM (EKVX): 31.2%
- inhibition of growth at 10 µM (A498): < 1%
- inhibition of growth at 10 µM (PC-3): 38.8%
- inhibition of growth at 10 µM (CAKI-1): 1%
- inhibition of growth at 10 µM (MOLT-4): 63.9%
- inhibition of growth at 10 µM (HCT-116): 38.5%
- inhibition of growth at 10 µM (NCI-H226): 28.8%
- inhibition of growth at 10 µM (UO-31): 48.8%
- inhibition of growth at 10 µM (HL-60): 59.4%
- inhibition of growth at 10 µM (OVCAR-4): 12.6%
- inhibition of growth at 10 µM (SF-295): < 1%
- inhibition of growth at 10 µM (MDA-MB-468): 23.3%
- inhibition of growth at 10 µM (HOP-62): < 1%
- inhibition of growth at 10 µM (SK-MEL-28): < 1%
- inhibition of growth at 10 µM (M14): 37.6%
- inhibition of growth at 10 µM (NCI-H322M): < 1%
- inhibition of growth at 10 µM (DU-145): 40.4%
- inhibition of growth at 10 µM (IGROV-1): 16.4%
- inhibition of growth at 10 µM (BT-549): < 1%
- inhibition of growth at 10 µM (T47D): 32.5%
- inhibition of growth at 10 µM (RXF 393): < 1%
- inhibition of growth at 10 µM (SNB-75): 23.2%
- inhibition of growth at 10 µM (COLO 205): 56%
- inhibition of growth at 10 µM (SN12C): < 1%
- inhibition of growth at 10 µM (KM12): 19%
- inhibition of growth at 10 µM (NCI-H522): < 1%
- inhibition of growth at 10 µM (HCT-15): 91.6%
- inhibition of growth at 10 µM (SF-268): 10.8%
- inhibition of growth at 10 µM (SK-MEL-5): 14.4%
- inhibition of growth at 10 µM (UACC-257): 13.5%
- inhibition of growth at 10 µM (HOP-92): 28.8%
- inhibition of growth at 10 µM (MDA-MB-435): < 1%
- inhibition of growth at 10 µM (UACC-62): < 1%
- inhibition of growth at 10 µM (LOX IMVI): 20.2%
- inhibition of growth at 10 µM (OVCAR-8): < 1%

Source: ChEMBL document CHEMBL5376013, “Design, synthesis and biological evaluation of novel morpholinopyrimidine-5-carbonitrile derivatives as dual PI3K/mTOR inhibitors” (RSC Med Chem, 2024)
